# ChEMBL document CHEMBL1125626, “Synthesis and structure-activity relationship of new cephalosporins with amino heterocycles at C-7. Dependence of the antibacterial spectrum and beta-lactamase stability on the pKa of the C-7 heterocycle” (1991)
# Columns and labels:
# Staphylococcus aureus [1] = assay: (§1) Minimum inhibitory concentration against Staphylococcus aureus A5(inoculum, 10e5 cfu per spot); assay type: functional
# Summary of the method: (§2)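 MIC in µg/mL, determined in Jewell and Permain growth medium with spot inoculation at 10^5 cfu per spot.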
# Escherichia coli [2] = assay: Minimum inhibitory concentration against Escherichia coli A8 (inoculum, 10e5 cfu per spot); assay type: functional; summary of the method: as §2
# Streptococcus pyogenes = assay: Minimum inhibitory concentration against Streptococcus pyogenes (inoculum, 10e5 cfu per spot) A1; assay type: functional; summary of the method: as §2
# Proteus mirabilis [3] = assay: Minimum inhibitory concentration against Proteus mirabilis A18 (inoculum, 10e5 cfu per spot); assay type: functional; summary of the method: as §2
# Enterobacter cloacae [4] = assay: Minimum inhibitory concentration against Enterobacter cloacae A13(inoculum, 10e2 cfu per spot)
# Serratia marcescens [5] = assay: Minimum inhibitory concentration against Serratia marcescens A16 (inoculum, 10e5 cfu per spot); assay type: functional; summary of the method: as §2
# Pseudomonas aeruginosa [6] = assay: Minimum inhibitory concentration against Pseudomonas aeruginosa A21 (inoculum, 10e5 cfu per spot); assay type: functional; summary of the method: as §2
# [7] = as §1; assay type: functional; summary of the method: as §2
# Staphylococcus aureus [8] = assay: Minimum inhibitory concentration against Staphylococcus aureus A6 (inoculum, 10e5 cfu per spot); assay type: functional; summary of the method: as §2
# Enterobacter cloacae [9] = assay: Minimum inhibitory concentration against Enterobacter cloacae A13(inoculum, 10e5 cfu per spot); assay type: functional; conditions: in the assay text read “10e2 cfu per spot” for “10e5 cfu per spot”
# Staphylococcus aureus [10] = assay: as §1; assay type: functional; conditions: in the assay text read “10e2 cfu per spot” for “10e5 cfu per spot”
# Escherichia coli [11] = assay: Minimum inhibitory concentration against Escherichia coli X4 (inoculum, 10e4 cfu per spot)
# Escherichia coli [12] = assay: Minimum inhibitory concentration against Escherichia coli DCO (inoculum, 10e4 cfu per spot); assay type: functional
# Summary of the method: (§3)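 MIC in µg/mL, determined in Jewell and Permain growth medium with spot inoculation at 10^4 cfu per spot. P99 is described as a constitutive type I lactamase producer.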
# Enterobacter cloacae [13] = assay: Minimum inhibitory concentration against Enterobacter cloacae P99 (inoculum, 10e4 cfu per spot)(type I lactamase producer); assay type: functional; summary of the method: as §3
# Klebsiella aerogenes [14] = assay: Minimum inhibitory concentration against Klebsiella aerogenes X5L (inoculum, 10e4 cfu per spot); assay type: functional; summary of the method: as §3
# Enterobacter cloacae [15] = assay: Minimum inhibitory concentration against Enterobacter cloacae P99 (inoculum, 10e4 cfu per spot); assay type: functional; summary of the method: as §3
# Escherichia coli [16] = assay: Minimum inhibitory concentration against Escherichia coli TEM X3 (inoculum, 10e4 cfu per spot)(TEM I type lactamase producer)
# Proteus mirabilis [17] = assay: Minimum inhibitory concentration against Proteus mirabilis A18(inoculum, 10e5 cfu per spot); assay type: functional; summary of the method: as §2
# Enterobacter cloacae [18] = assay: Minimum inhibitory concentration against Enterobacter cloacae A13 (inoculum, 10e5 cfu per spot); assay type: functional; summary of the method: as §2
# Klebsiella aerogenes [19] = assay: Minimum inhibitory concentration against Klebsiella aerogenes X6 (inoculum, 10e4 cfu per spot); assay type: functional; summary of the method: as §3
# Escherichia coli [20] = assay: Minimum inhibitory concentration against Escherichia coli DC2 (inoculum, 10e4 cfu per spot); assay type: functional; summary of the method: as §3
# Proteus vulgaris [21] = assay: Minimum inhibitory concentration against Proteus vulgaris Pv9 (inoculum, 10e5 cfu per spot)
# Klebsiella pneumoniae [22] = assay: Minimum inhibitory concentration against Klebsiella pneumoniae A24 (inoculum, 10e5 cfu per spot); assay type: functional; summary of the method: as §2
# Staphylococcus aureus [23] = assay: Minimum inhibitory concentration against Staphylococcus aureus A4 (inoculum, 10e5 cfu per spot); assay type: functional; summary of the method: as §2
# Klebsiella pneumoniae [24] = assay: Minimum inhibitory concentration against Klebsiella pneumoniae A24(inoculum, 10e5 cfu per spot). Parentheses value indicate inoculum, 10e2 cfu per spot; assay type: functional
# Summary of the method: (§4)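 MIC in µg/mL in Jewell and Permain growth medium. Each strain was spot-inoculated at 10^5 cfu per spot; the bracketed values come from a 10^2 cfu per spot inoculum.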
# Escherichia coli [25] = assay: Minimum inhibitory concentration against Escherichia coli A8(inoculum, 10e5 cfu per spot). Parentheses value indicate inoculum, 10e2 cfu per spot; assay type: functional; summary of the method: as §4
# Proteus mirabilis [26] = assay: Minimum inhibitory concentration against Proteus mirabilis A18(inoculum, 10e5 cfu per spot). Parentheses value indicate inoculum, 10e2 cfu per spot; assay type: functional; summary of the method: as §4
# Enterobacter cloacae [27] = assay: Minimum inhibitory concentration against Enterobacter cloacae A13(inoculum, 10e5 cfu per spot). Parentheses value indicate inoculum, 10e2 cfu per spot; assay type: functional; summary of the method: as §4
# Staphylococcus aureus [28] = assay: Minimum inhibitory concentration against Staphylococcus aureus A4(inoculum, 10e5 cfu per spot). Parentheses value indicate inoculum, 10e2 cfu per spot; assay type: functional; summary of the method: as §4
# Proteus vulgaris [29] = assay: Minimum inhibitory concentration against Proteus vulgaris Pv9(inoculum, 10e5 cfu per spot). Parentheses value indicate inoculum, 10e2 cfu per spot
# Pseudomonas aeruginosa [30] = assay: Minimum inhibitory concentration against Pseudomonas aeruginosa A21(inoculum, 10e5 cfu per spot). Parentheses value indicate inoculum, 10e2 cfu per spot; assay type: functional; summary of the method: as §4
# Staphylococcus aureus [31] = assay: Minimum inhibitory concentration against Staphylococcus aureus A6(inoculum, 10e5 cfu per spot). Parentheses value indicate inoculum, 10e2 cfu per spot; assay type: functional; summary of the method: as §4
# Serratia marcescens [32] = assay: Minimum inhibitory concentration against Serratia marcescens A16(inoculum, 10e5 cfu per spot). Parentheses value indicate inoculum, 10e2 cfu per spot; assay type: functional; summary of the method: as §4
SMILES,MIC (Escherichia coli [2]),MIC (Streptococcus pyogenes),MIC (Proteus mirabilis [3]),MIC (Serratia marcescens [5]),MIC (Pseudomonas aeruginosa [6]),MIC (Staphylococcus aureus [8]),MIC (Escherichia coli [11]),MIC (Escherichia coli [12]),MIC (Enterobacter cloacae [13]),MIC (Klebsiella aerogenes [14]),MIC (Enterobacter cloacae [15]),MIC (Escherichia coli [16]),MIC (Enterobacter cloacae [18]),MIC (Klebsiella aerogenes [19]),MIC (Escherichia coli [20]),MIC (Proteus vulgaris [21]),MIC (Klebsiella pneumoniae [22]),MIC (Staphylococcus aureus [23]),other results
CC1=C(C(=O)OC(c2ccccc2)c2ccccc2)N2C(=O)[C@@H](Nc3nc4ccccc4s3)C2SC1 (stereo partly specified),> 1000 µg/mL,40 µg/mL,1000 µg/mL,> 1000 µg/mL,> 1000 µg/mL,,,,,,,,,,,,,,MIC (Staphylococcus aureus [1]): 1 µg/mL; MIC (Enterobacter cloacae [4]): > 1000 µg/mL
CC1=C(C(=O)OC(c2ccccc2)c2ccccc2)N2C(=O)[C@@H](Nc3nc4ccccc4[nH]3)C2SC1 (stereo partly specified),8 µg/mL,40 µg/mL,8 µg/mL,200 µg/mL,> 1000 µg/mL,40 µg/mL,,,,,,,,,,,,,MIC [7]: 8 µg/mL; MIC (Enterobacter cloacae [9]): 8 µg/mL
CC(=O)OCC1=C(C(=O)OC(c2ccccc2)c2ccccc2)N2C(=O)[C@@H](Nc3nc4ccccc4s3)C2SC1 (stereo partly specified),200 µg/mL,1 µg/mL,200 µg/mL,1000 µg/mL,> 1000 µg/mL,0.5 µg/mL,,,,,,,,,,,,,MIC (Staphylococcus aureus [10]): 0.5 µg/mL; MIC (Enterobacter cloacae [9]): 200 µg/mL
CC(=O)OCC1=C(C(=O)OC(c2ccccc2)c2ccccc2)N2C(=O)[C@@H](Nc3nc4cc(C)ccc4[nH]3)C2SC1 (stereo partly specified),2 µg/mL,1 µg/mL,,128 µg/mL,> 256 µg/mL,2 µg/mL,1 µg/mL,1 µg/mL,256 µg/mL,128 µg/mL,2 µg/mL,4 µg/mL,256 µg/mL,4 µg/mL,0.06 µg/mL,256 µg/mL,4 µg/mL,16 µg/mL,MIC (Proteus mirabilis [17]): 4 µg/mL
CC(=O)OCC1=C(C(=O)OC(c2ccccc2)c2ccccc2)N2C(=O)[C@@H](Nc3nc4ccccc4[nH]3)C2SC1 (stereo partly specified),2 µg/mL,2 µg/mL,,64 µg/mL,≥ 128 µg/mL,2 µg/mL,0.25 µg/mL,0.5 µg/mL,≥ 128 µg/mL,≥ 128 µg/mL,2 µg/mL,2 µg/mL,≥ 128 µg/mL,2 µg/mL,< 0.03 µg/mL,64 µg/mL,1 µg/mL,8 µg/mL,MIC (Proteus mirabilis [17]): 4 µg/mL
CC1=C(C(=O)OC(c2ccccc2)c2ccccc2)N2C(=O)[C@@H](NC3=NC4CC4N3)C2SC1 (stereo partly specified),,128 µg/mL,,,,,1 µg/mL,1 µg/mL,2 µg/mL,2 µg/mL,1 µg/mL,1 µg/mL,,2 µg/mL,0.5 µg/mL,,,,MIC (Klebsiella pneumoniae [24]): 1 µg/mL; MIC (Escherichia coli [25]): 2 µg/mL; MIC (Proteus mirabilis [26]): > 256 µg/mL; MIC (Enterobacter cloacae [27]): 4 µg/mL; MIC (Staphylococcus aureus [28]): > 256 µg/mL; MIC (Proteus vulgaris [29]): > 256 µg/mL; MIC (Pseudomonas aeruginosa [30]): 256 µg/mL; MIC (Staphylococcus aureus [31]): > 256 µg/mL; MIC (Serratia marcescens [32]): 4 µg/mL
CC1=C(C(=O)OC(c2ccccc2)c2ccccc2)N2C(=O)[C@@H](Nc3nc4ccccc4o3)C2SC1 (stereo partly specified),> 1000 µg/mL,200 µg/mL,1000 µg/mL,> 1000 µg/mL,> 1000 µg/mL,8 µg/mL,,,,,,,,,,,,,MIC (Enterobacter cloacae [4]): 1000 µg/mL; MIC (Staphylococcus aureus [10]): 8 µg/mL
CC1(C)S[C@@H]2[C@H](/N=C/N3CCCCCC3)C(=O)N2[C@H]1C(=O)O [AMDINOCILLIN],0.06 µg/mL,16 µg/mL,32 µg/mL,128 µg/mL,> 256 µg/mL,16 µg/mL,0.03 µg/mL,0.03 µg/mL,0.06 µg/mL,4 µg/mL,0.03 µg/mL,1 µg/mL,0.25 µg/mL,0.12 µg/mL,0.004 µg/mL,64 µg/mL,0.03 µg/mL,> 256 µg/mL,
CO/N=C(\C(=O)N[C@@H]1C(=O)N2C(C(=O)O)=C(COC(C)=O)CS[C@H]12)c1csc(N)n1 [CEFOTAXIME],0.25 µg/mL,0.03 µg/mL,0.06 µg/mL,0.25 µg/mL,128 µg/mL,4 µg/mL,0.06 µg/mL,0.03 µg/mL,32 µg/mL,4 µg/mL,0.03 µg/mL,0.06 µg/mL,256 µg/mL,0.06 µg/mL,0.002 µg/mL,0.5 µg/mL,0.06 µg/mL,32 µg/mL,
